From publication PMC9289880 (Journal of Medicinal Chemistry, 2022)
Read-outs that look alike come from different tables or passages of the source. *1 amine or outer side, *2 acyl side, *3 side chain or, on linkers, in order; H or OH if unused. Where a SMILES comes first, the peptide text is derived from it. Bridges are numbered along the chain shown (N, C = ends). [ ]: non-standard residue; d: D form. Pro(3R-Ph) = O=C(O)[C@H]1NCC[C@@H]1c1ccccc1; Bip = N[C@@H](Cc1ccc(-c2ccccc2)cc1)C(=O)O; αMeS = C[C@](N)(CO)C(=O)O; CH2 = C([*:1])[*:2]

What was measured:
pERK, A375 cells = assay: AlphaScreen pERK counter screen in A375 cells; assay type: cell-based
KRAS^G12D = KRAS^G12D (Homo sapiens, UniProt P01116, G12D); assay: SOS-catalyzed guanine nucleotide exchange; assay type: biochemical
Sequence of KRAS^G12D (P01116 1-188 isoform P01116-2 G12D): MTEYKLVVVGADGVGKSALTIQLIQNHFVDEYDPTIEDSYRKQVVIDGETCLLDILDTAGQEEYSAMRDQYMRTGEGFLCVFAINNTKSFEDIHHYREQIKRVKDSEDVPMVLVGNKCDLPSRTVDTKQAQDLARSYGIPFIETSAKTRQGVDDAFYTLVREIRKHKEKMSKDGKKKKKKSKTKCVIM

AsPC-1 cells = assay: LDH release; assay type: cell-based; settings: 18 h LDH release assay
Method in brief: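 AsPC-1 cells seeded at 15 000/well overnight, then dosed with a compound titration in serum-free medium at 37 °C, 5% CO2. At 18 h post dose, part of the medium was transferred and mixed 1:1 with CytoTox-ONE reagent. Plates shaken 45 min at ambient temperature and fluorescence read (ex 560/em 590 nm). Dose-response curves fitted to 4-parameter logistic.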

pERK, AsPC-1 cells = assay: AlphaScreen pERK assay in AsPC-1 cells; assay type: cell-based; settings: pERK
Method in brief: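 AsPC-1 cells grown in RPMI 1640 (GlutaMAX, HEPES) with 10% FBS and penicillin/streptomycin. Seeded at 15 000 cells/well and held overnight at 37 °C, 5% CO2, then switched to serum-free medium. Compound dose-response series added acoustically, then incubated 2 and 18 h. Cells washed with DPBS and lysed with protease inhibitors. pERK (615 nm) and total ERK (535 nm) read by AlphaScreen SureFire multiplex. pERK/total ERK ratio fitted to 4-parameter logistic.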

[1] = Cell homogenate stability assay; assay type: in vitro ADME; settings: human
Method in brief: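 HeLa cells suspended at 1 × 10^6 cells/mL, probe-sonicated on ice until homogeneous, then frozen at −20 °C until use. Peptides incubated with the homogenate (1 × 10^6 cells/mL equivalent). Loss of parent peptide over increasing time quantified by LC-MS/MS.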

HeLa cells = assay: NanoClick cell permeability assay; assay type: in vitro ADME, Human
[2] = read-out: AlphaScreen (AsPC-1) 2 h IC50, AsPC-1, 2 h
[3] = read-out: AlphaScreen (AsPC-1) 18 h IC50, AsPC-1, 18 h

CC[C@H](C)[C@@H]1NC(=O)[C@H](Cc2ccc(-c3ccccc3)cc2)NC(=O)[C@H](CC(C)C)NC(=O)[C@@H]2[C@@H](c3ccccc3)CCN2C(=O)[C@H](NC(=O)[C@@H](CCCNC(=N)N)NC(=O)[C@@H](CCCNC(=N)N)NC(C)=O)CSCSC[C@@H](C(=O)N[C@H](CCCNC(=N)N)C(=O)N[C@H](CCCNC(=N)N)C(N)=O)NC(=O)[C@H](C(C)C)NC(=O)[C@@H]2CCCN2C(=O)[C@H](CC(=O)O)NC(=O)[C@H](Cc2ccc(O)cc2)NC(=O)[C@](C)(CO)NC1=O [peptide 7, Ac-rr-cyclo(c(methylene)-Prot3Ph-L-Bip-I-aMeS-YDPVC)-rr-NH2] (Ac-[dR][dR][dC][Pro(3R-Ph)]L[Bip]I[αMeS]YDPVC[dR][dR]-NH2; linker 3-13 via CH2)
activity in A375 counter screen, in words (pERK, A375 cells): no LDH release or activity
SOS GNE potency / binding, in words (KRAS^G12D): subnanomolar
LDH release / membrane integrity, in words (AsPC-1 cells): no LDH release
IC50 (pERK, AsPC-1 cells; [2]): 3800 nM
IC50 (pERK, AsPC-1 cells; [3]): 3900 nM
half-life ([1]; tissue homogenate): > 6.2 h

CC[C@H](C)[C@@H]1NC(=O)[C@H](Cc2ccc(-c3ccccc3)cc2)NC(=O)[C@H](CC(C)C)NC(=O)[C@@H]2[C@@H](c3ccccc3)CCN2C(=O)[C@H](NC(=O)[C@@H](CCCNC(=N)N)NC(=O)[C@@H](CCCNC(=N)N)NC(=O)[C@H](CCCCN=[N+]=[N-])NC(C)=O)CSCSC[C@@H](C(=O)N[C@H](CCCNC(=N)N)C(=O)N[C@H](CCCNC(=N)N)C(N)=O)NC(=O)[C@H](C(C)C)NC(=O)[C@@H]2CCCN2C(=O)[C@H](CC(=O)O)NC(=O)[C@H](Cc2ccc(O)cc2)NC(=O)[C@](C)(CO)NC1=O [peptide 9, Ac-Lys(N3)-rr-cyclo(c(methylene)-Prot3Ph-L-Bip-I-aMeS-YDPVC)-rr-NH2]
EC50 (HeLa cells; read-out: NanoClick (HeLa) 4 h EC50, 4 h): 1490 nM
EC50 (HeLa cells; read-out: NanoClick (HeLa) 18 h EC50, 18 h): 148 nM
EC50 (HeLa cells; read-out: NanoClick permeability EC50 at 4 h, 4 h): 1500 nM
EC50 (HeLa cells; read-out: NanoClick permeability EC50 at 18 h, 18 h): 150 nM
IC50 (KRAS^G12D): < 1 nM
IC50 (pERK, AsPC-1 cells; [2]): 6200 nM
IC50 (pERK, AsPC-1 cells; [3]): 6800 nM
half-life at 1 µM ([1]; HeLa cell homogenate): > 6.2 h
